≈ marks a conversion by molar mass, not a printed value.
Key:
[1] = target: 5'-methylthioadenosine/S-adenosylhomocysteine nucleosidase (Escherichia coli O157:H7, UniProt P0AF14); experiment: Inhibition of Escherichia coli S-adenosyl homocysteine/methylthioadenosine nucleosidase (MTA/SAH nucleosidase)
Summary of the method: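 Recombinant His-tagged E. coli enzyme (IPTG-induced in E. coli, IMAC-purified), 50 pM, incubated 10 min at room temperature with 2.5 μM MTA and inhibitor at 0.005–100 μM; 200 μL final volume. Reaction stopped with TFA. Remaining MTA quantified by RP-HPLC (C8) peak integration, and turnover plotted for IC50. Ki derived using Km 1.0 μM for MTA.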

Neisseria meningitidis = experiment: Minimum inhibitory concentration against Neisseria meningitidis; type: functional
Streptococcus pyogenes = experiment: Minimum inhibitory concentration against Streptococcus pyogenes; type: functional
Streptococcus pneumoniae = experiment: Minimum inhibitory concentration against Streptococcus pneumoniae; type: functional

Sequence of 5'-methylthioadenosine/S-adenosylhomocysteine nucleosidase (P0AF14 whole entry): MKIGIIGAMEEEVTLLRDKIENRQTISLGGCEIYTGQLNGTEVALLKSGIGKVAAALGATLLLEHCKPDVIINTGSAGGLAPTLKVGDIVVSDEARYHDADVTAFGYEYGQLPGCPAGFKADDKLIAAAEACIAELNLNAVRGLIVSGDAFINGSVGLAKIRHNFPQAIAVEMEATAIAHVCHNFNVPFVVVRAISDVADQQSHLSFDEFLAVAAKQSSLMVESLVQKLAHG

## CC(C)CNc1cc(NS(=O)(=O)c2cccc(-c3cccc(CCO)c3)c2)cc2c(Cl)[nH]nc12
[1]
  Ki: 25 nM

## Cc1n[nH]c2ccc(NS(=O)(=O)c3ccc(Cl)cc3)cc12
[1]
  Ki: 4000 nM

## CN(C)c1cccc2c(S(=O)(=O)Nc3ccc4c[nH]nc4c3)cccc12
[1]
  Ki: 1000 nM

## Cc1n[nH]c2c(NCC(C)C)cc(NS(=O)(=O)c3cccc(-c4ccccc4)c3)cc12
[1]
  Ki: 498 nM

## Cc1nccc(-c2cccc(S(=O)(=O)Nc3cc(NCC(C)C)c4[nH]nc(C)c4c3)c2)n1
[1]
  Ki: 191 nM

## O=S(=O)(Nc1cc(NCc2ccccc2)c2[nH]nc(Cl)c2c1)c1ccc(Cl)cc1
[1]
  Ki: 1800 nM

## Cc1nccc(-c2cccc(S(=O)(=O)Nc3cc(NCC(C)C)c4n[nH]c(Cl)c4c3)c2)n1
[1]
  Ki: 36 nM

## CN(C)c1cccc2c(S(=O)(=O)Nc3ccc4[nH]ncc4c3)cccc12
[1]
  Ki: 2800 nM

## CSc1cccc(-c2cccc(S(=O)(=O)Nc3cc(NCC(C)C)c4[nH]nc(Cl)c4c3)c2)c1
[1]
  Ki: 17 nM

## Cc1cc(-c2cccc(S(=O)(=O)Nc3cc(NCC(C)C)c4n[nH]c(Cl)c4c3)c2)ccc1Cl
[1]
  Ki: 3.9 nM
Neisseria meningitidis
  MIC: 7.5 µM (≈ 3.78 µg/mL)
Streptococcus pyogenes
  MIC: 7.5 µM (≈ 3.78 µg/mL)
Streptococcus pneumoniae
  MIC: 7.5 µM (≈ 3.78 µg/mL)

## Cc1cc(-c2cccc(S(=O)(=O)Nc3cc(NCC(C)C)c4n[nH]c(Cl)c4c3)c2)ccc1F
[1]
  Ki: 14.6 nM

## CC(C)CNc1cc(NS(=O)(=O)c2cccc(-c3ccc(Cl)c(Cl)c3)c2)cc2c(Cl)[nH]nc12
[1]
  Ki: 1.6 nM
Neisseria meningitidis
  MIC: 1.88 µM (≈ 0.982 µg/mL)
Streptococcus pyogenes
  MIC: 7.5 µM (≈ 3.93 µg/mL)
Streptococcus pneumoniae
  MIC: 7.5 µM (≈ 3.93 µg/mL)

## O=S(=O)(Nc1cc(NCCc2ccccc2)c2[nH]nc(Cl)c2c1)c1ccc(Cl)cc1
[1]
  Ki: 2300 nM

## O=S(=O)(Nc1cc(NCC2CC2)c2[nH]nc(Cl)c2c1)c1ccc(Cl)cc1
[1]
  Ki: 500 nM

## CC(C)CNc1cc(NS(=O)(=O)c2cccc(-c3ccncc3)c2)cc2c(Cl)[nH]nc12
[1]
  Ki: 52 nM
Neisseria meningitidis
  MIC: 10 µM (≈ 4.56 µg/mL)
Streptococcus pyogenes
  MIC: > 20 µM

## Cc1cccc(-c2cccc(S(=O)(=O)Nc3cc(NCC(C)C)c4n[nH]c(Cl)c4c3)c2)c1
[1]
  Ki: 36 nM

## CC(C)CNc1cc(NS(=O)(=O)c2cccc(-c3ccc(Cl)cc3)c2)cc2c(Cl)[nH]nc12
[1]
  Ki: 12.5 nM
Neisseria meningitidis
  MIC: 2.5 µM (≈ 1.22 µg/mL)
Streptococcus pyogenes
  MIC: 1.25 µM (≈ 0.612 µg/mL)
Streptococcus pneumoniae
  MIC: 2.5 µM (≈ 1.22 µg/mL)

## CC(C)CNc1cc(NS(=O)(=O)c2cccc(-c3cnc4ccccc4c3)c2)cc2c(Cl)[nH]nc12
[1]
  Ki: 10.8 nM

## CCNc1cc(NS(=O)(=O)c2ccc(Cl)cc2)cc2c(Cl)[nH]nc12
[1]
  Ki: 2700 nM

## CC(C)(C)CCNc1cc(NS(=O)(=O)c2ccc(Cl)cc2)cc2c(Cl)[nH]nc12
[1]
  Ki: 6500 nM

## Cc1n[nH]c2c(NCC(C)C)cc(NS(=O)(=O)c3cccc(-c4ccncc4)c3)cc12
[1]
  Ki: 240 nM

## Cc1n[nH]c2c(NCC(C)C)cc(NS(=O)(=O)c3cccc(-c4cccc(C(F)(F)F)c4)c3)cc12
[1]
  Ki: 20 nM
Neisseria meningitidis
  MIC: 20 µM (≈ 10.1 µg/mL)
Streptococcus pyogenes
  MIC: > 20 µM

## CC(C)CNc1cc(NS(=O)(=O)c2cccc(-c3ccccc3)c2)cc2c(Cl)[nH]nc12
[1]
  Ki: 94 nM
Neisseria meningitidis
  MIC: 2.5 µM (≈ 1.14 µg/mL)
Streptococcus pyogenes
  MIC: > 20 µM

## CC(C)CNc1cc(NS(=O)(=O)c2cccc(-c3ccc(F)c(F)c3)c2)cc2c(Cl)[nH]nc12
[1]
  Ki: 8.1 nM

## CC(=O)Nc1cc(NS(=O)(=O)c2ccc(Cl)cc2)cc2c(Cl)[nH]nc12
[1]
  Ki: 11000 nM
Neisseria meningitidis
  MIC: 5 µM (≈ 2 µg/mL)
Streptococcus pyogenes
  MIC: 7.5 µM (≈ 2.99 µg/mL)
Streptococcus pneumoniae
  MIC: 5 µM (≈ 2 µg/mL)

## CN(C)c1cccc2c(S(=O)(=O)Nc3ccc4[nH]nc(Cl)c4c3)cccc12
[1]
  Ki: 22000 nM

## Cc1cc(-c2cccc(S(=O)(=O)Nc3cc(NCC(C)C)c4n[nH]c(Cl)c4c3)c2)ccn1
[1]
  Ki: 28.5 nM

## CCc1cccc(-c2cccc(S(=O)(=O)Nc3cc(NCC(C)C)c4[nH]nc(C)c4c3)c2)c1
[1]
  Ki: 125 nM

## Cc1cccc(-c2cccc(S(=O)(=O)Nc3cc(NCC(C)C)c4[nH]nc(C)c4c3)c2)c1
[1]
  Ki: 100 nM
Neisseria meningitidis
  MIC: 20 µM (≈ 8.97 µg/mL)
Streptococcus pyogenes
  MIC: > 20 µM

## Cc1n[nH]c2ccc(NS(=O)(=O)c3cccc4c(N(C)C)cccc34)cc12
[1]
  Ki: 64000 nM

## O=S(=O)(Nc1ccc2[nH]nc(Cl)c2c1)c1ccc(Cl)cc1
[1]
  Ki: 5200 nM

## CC(C)CNc1cc(NS(=O)(=O)c2ccc(Cl)cc2)cc2c(Cl)[nH]nc12
[1]
  Ki: 760 nM
Neisseria meningitidis
  MIC: 5 µM (≈ 2.07 µg/mL)
Streptococcus pyogenes
  MIC: > 20 µM

## CC(C)CNc1cc(NS(=O)(=O)c2cccc(-c3ccc(F)c(Cl)c3)c2)cc2c(Cl)[nH]nc12
[1]
  Ki: 3.4 nM
Neisseria meningitidis
  MIC: 1.88 µM (≈ 0.951 µg/mL)
Streptococcus pyogenes
  MIC: 3.75 µM (≈ 1.9 µg/mL)
Streptococcus pneumoniae
  MIC: 3.75 µM (≈ 1.9 µg/mL)

## CC(C)CNc1cc(NS(=O)(=O)c2cccc(-c3cccc(C(F)(F)F)c3)c2)cc2c(Cl)[nH]nc12
[1]
  Ki: 11 nM

## CC(C)=CCNc1cc(NS(=O)(=O)c2ccc(Cl)cc2)cc2c(Cl)[nH]nc12
[1]
  Ki: 2200 nM

## CC(C)CNc1cc(NS(=O)(=O)c2cccc(-c3ccc(C(F)(F)F)cc3)c2)cc2c(Cl)[nH]nc12
[1]
  Ki: 13 nM
Neisseria meningitidis
  MIC: 5 µM (≈ 2.61 µg/mL)
Streptococcus pyogenes
  MIC: > 20 µM

## CC(C)CCNc1cc(NS(=O)(=O)c2ccc(Cl)cc2)cc2c(Cl)[nH]nc12
[1]
  Ki: 4900 nM

## O=S(=O)(Nc1ccc2c[nH]nc2c1)c1ccc(Cl)cc1
[1]
  Ki: 17000 nM

## CC(C)(C)CNc1cc(NS(=O)(=O)c2ccc(Cl)cc2)cc2c(Cl)[nH]nc12
[1]
  Ki: 1200 nM

## O=S(=O)(Nc1ccc2[nH]ncc2c1)c1ccc(Cl)cc1
[1]
  Ki: 27000 nM
